Assay results from different studies.
Compare with care: the assays were run in different laboratories.
Target: Cyclin-dependent kinase 5 (CDK5, Homo sapiens, UniProt Q00535)

| Compound | observed | method | concentration | remaining binding [%] |
| --- | --- | --- | --- | --- |
| CNCc1ccccc1-c1csc([C@@H](C)Nc2nc(C)nc3cc(OC)c(OC)cc23)c1 | cell-free assay | competition with immobilised ligand | 1 µM | 78 |
| C[C@@H]1CCN(c2nccc(-c3cnn4ncccc34)n2)C1 | binding | – | 1 µM | 100 |
| COc1cnc(Nc2cccc(S(N)(=O)=O)c2)nc1N1CCN(c2ccccc2)CC1 | binding | competition with immobilised ligand | 1 µM | 100 |
| O=C(c1ccc(Nc2ncc(Cl)c(-c3cc4ccccc4s3)n2)cc1)N1CCC(N2CCCC2)CC1 | binding | competition with immobilised ligand | 1 µM | 42 |
| CCN1CCN(Cc2ccc(C(=O)Nc3ccc(C)c(Oc4ccc5c(c4)CC(=O)N5)c3)cc2C(F)(F)F)CC1 | binding | competition with immobilised ligand | 1 µM | 100 |
| Nc1ncc2c(n1)-c1c([nH]c3ccc(C#CC4CC4)cc13)CCCC2 | binding | competition with immobilised ligand | 1 µM | 96 |
| Cn1cc(Cl)c2c(Oc3c(F)cc(Nc4cc(Cl)nc(N)n4)cc3F)ccnc21 | cell-free assay | competition with immobilised ligand | 0.1 µM | 100 |
| COc1ncc2cc3ccccc3nc2c1C#N | cell-free assay | competition with immobilised ligand | 5 µM | 100 |
| C[C@@H]1CN(c2cc(-c3n[nH]c4ccc(OC5(C)CC5)cc34)ncn2)C[C@H](C)O1 | cell-free assay | competition with immobilised ligand | 0.1 µM | 100 |
| O=C(NCCCN1CCOCC1)c1ccc(Nc2ncc(Cl)c(-c3ccc(Cl)s3)n2)cc1 | binding | competition with immobilised ligand | 1 µM | 42 |
| CN(C)c1ncc(F)c(-c2cnn3ncccc23)n1 | binding | – | 1 µM | 82 |
| O=C(Nc1c[nH]nc1C(=O)NC1CCNCC1)c1cc(F)cc(F)c1 | binding | competition with immobilised ligand | 1 µM | 100 |
| CN(c1nccc(-c2cnn3ncccc23)n1)C1CC1 | binding | – | 1 µM | 100 |
| CN([C@@H]1CCc2c(CC(=O)O)c3ccccc3n2C1)S(=O)(=O)c1ccc(F)cc1 | cell-free assay | competition with immobilised ligand | 1 µM | 100 |
| Cc1cnn2ncc(-c3ccnc(N(C)C)n3)c2c1 | binding | – | 1 µM | 100 |
| O=c1nc(-c2ccccn2)sc2ccccc12 | binding | competition with immobilised ligand | 1 µM | 85 |
| CN(CCCC(F)(F)F)c1nccc(-c2cnn3ncccc23)n1 | binding | – | 1 µM | 96 |
| CNC(=O)Nc1ccc2c(c1)CC[C@@]21OC(=O)N(CC(=O)N(Cc2ccc(F)cc2)[C@@H](C)C(F)(F)F)C1=O | cell-free assay | competition with immobilised ligand | 1 µM | 84 |
| CC1CCCN1c1nccc(-c2cnn3ncccc23)n1 (stereo not shown) | binding | – | 1 µM | 96 |
| CC1=C(C#N)C(c2ccc3c(c2)c(NC(=O)c2ccccc2C)nn3C)C(C#N)=C(C)N1 | cell-free assay | competition with immobilised ligand | 1 µM | 87 |
| N[C@@H]1CCN(c2nccc(-c3cnn4ncccc34)n2)C1 | binding | – | 1 µM | 100 |
| O=C(NCCCN1CCOCC1)c1ccc(Nc2nccc(-c3cc4ccccc4s3)n2)cc1 | binding | competition with immobilised ligand | 1 µM | 84 |
